From PubChem BioAssay
This is a sample that favours compounds with a hit; in the whole collection about 6.7% have one here.
CSC inhib: cancer stem cell inhibition. cancer stem cell-like cells viability, luminescence. inhibition, % at 7.5 µM. actives 1.1% (n = 300,000). AID 2717; in the data active = inhibition above about 75%; inconclusive = no clear call, values can overlap the other calls; tested in HMLE shEcad cells
CHOP inhibitor: CHOP inhibition in unfolded protein response. CHO-K1 CHOP-promoter luciferase, tunicamycin-induced, 15-18 h. inhibition, % at 10 µM. actives 3.8% (n = 220,000). AID 2732;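 active = compounds that reduced the stress-induced luciferase reporter signal by more than about 70% of percent inhibition, limit read from the data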;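 also: 0% = tunicamycin plus vehicle and 100% = wells without tunicamycin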
T cruzi repl: blocks replication of Trypanosoma cruzi; T. cruzi beta-gal in NIH3T3, luminescence, 90 h; inhibition, % (no concentration beside the values); actives 1.4% (n = 300,000); AID 1885;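 active = mean inhibition across valid replicates above about 55%, limit read from the data; inconclusive = mean below that limit but half or more replicates reach it; inactive = mean below it, under half of replicates reach it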;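 also: signal also drops with host cell toxicity which is not excluded here; 0% = plate median of DMSO wells and 100% = zero luminescence signal; higher percent means less beta-gal luminescence so fewer parasites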
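Assay system: NIH/3T3 host cells with β-galactosidase reporter T. cruzi; input: 5,000 host fibroblasts per well; compound: single 50 nL compound addition per well in DMSO; timing: ≥90 h infection period, 3 h prior cell attachment; measured by: GalScreen β-gal luminescence, detergent lysis, 60 min; evaluation: percent inhibition of parasite-derived β-gal signal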
PREPL inh: inhibitors of human prolyl oligopeptidase-like enzyme PREPL. actives 0.68% (n = 320,000). recombinant PREPL, fluorescence polarization activity-based probe. inhibition, % at 5.96 µM. AID 2751; in the data active = inhibition above about 43%;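 also: 0% = enzyme with DMSO and 100% = wells lacking enzyme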
Target sequence (Q4J6C6 whole entry, looked up): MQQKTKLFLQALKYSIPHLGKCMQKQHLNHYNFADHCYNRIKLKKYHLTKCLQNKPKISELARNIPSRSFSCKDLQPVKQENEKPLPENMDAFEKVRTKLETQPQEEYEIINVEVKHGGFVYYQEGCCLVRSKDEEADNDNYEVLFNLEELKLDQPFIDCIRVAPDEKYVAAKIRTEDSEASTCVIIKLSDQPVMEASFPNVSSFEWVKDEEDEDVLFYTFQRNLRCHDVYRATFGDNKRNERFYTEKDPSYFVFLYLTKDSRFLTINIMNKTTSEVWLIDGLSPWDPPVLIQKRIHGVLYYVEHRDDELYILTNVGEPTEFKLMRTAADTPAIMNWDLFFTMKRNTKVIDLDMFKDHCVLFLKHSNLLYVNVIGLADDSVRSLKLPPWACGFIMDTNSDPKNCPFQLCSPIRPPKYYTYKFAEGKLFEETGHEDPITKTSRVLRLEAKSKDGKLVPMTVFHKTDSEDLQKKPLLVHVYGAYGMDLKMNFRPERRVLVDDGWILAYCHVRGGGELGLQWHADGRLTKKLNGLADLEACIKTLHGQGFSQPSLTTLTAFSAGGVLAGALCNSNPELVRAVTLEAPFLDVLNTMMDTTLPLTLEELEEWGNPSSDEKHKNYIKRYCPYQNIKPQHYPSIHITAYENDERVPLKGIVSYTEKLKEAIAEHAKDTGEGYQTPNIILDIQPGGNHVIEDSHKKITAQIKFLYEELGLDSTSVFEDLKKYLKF
Beta apoptosis: beta cell apoptosis inhibition | INS-1E cytokine-induced death, ATP luminescence, 48 h; percent of positive-control rescue, neutral wells zero | actives 0.8% (n = 300,000) | AID 435005 | protection from apoptosis, % (no concentration beside the values);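 active = Every replicate reaches about 75%, or at least half do and their mean reaches it too, limit read from the data; inconclusive = At least half of replicates reach the limit but their mean does not; inactive = Under half of replicates reach the limit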;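 also: 0% = cytokine-treated negative control wells and 100% = positive control rescue; higher means more ATP so stronger rescue from cytokine killing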
GRIN3A LBD mod: NR3A (human) ligand-binding domain modulation. NR3A LBD differential scanning fluorimetry, Tm shift; 0% = protein alone, 100% = glycine-bound protein. Tm shift relative to glycine control, % at 25 µM. actives 2.5% (n = 340,000);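 active = melting temperature shift of at least 10% of the positive control shift, at one fixed dose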
* marks the source's active call; other numbers are inactive results; ? = inconclusive; . = not tested or not shown.

SMILES	CSC inhib	CHOP inhibitor	T cruzi repl	PREPL inh	Beta apoptosis	GRIN3A LBD mod
COc1ccccc1/C=C\C=N\n1c(-c2ccc(Cl)cc2)n[nH]c1=S	4	89*	-3	3	4	-6
COc1ccc(OCCOCCN2CCc3ccccc3C2)cc1	-4	0	58*	10	-4	2
N#Cc1cccc(NC(=O)CCc2ccc(S(=O)(=O)N3CCOCC3)cc2)c1	-11	.	.	8	-2	5
Nc1ccc(S(=O)(=O)NC2(C(F)(F)F)NC(=O)N(Cc3ccccc3)C2=O)cc1 (centres undefined)	-2	.	-1	13	-5	-3
CCOC(=O)c1c(N)sc2c(OCC)c(Br)ccc12	79*	85*	39	0	10	.
CCc1nnc(NS(=O)(=O)c2ccc(N=Cc3c(C)[nH]n(-c4ccc(Cl)cc4)c3=O)cc2)s1	13	-8	4	-2	6	13*
C[C@H]1CC[C@H]2C(=O)N3[C@H](c4cccc(N5CCCC5=O)c4)[C@@H](C)CC[C@H]3C(=O)N2[C@@H]1c1cccc(N2CCCC2=O)c1	-3	9	48	0	-1	.
CN(C)S(=O)(=O)c1ccc(-c2csc(N/N=C/c3ccc(O)cc3)n2)cc1	130*	18	21	16	14	23*
N#CCC(=O)Nc1ccc(C(=O)OCC(=O)NC(=O)Nc2ccc3c(c2)OCCO3)cc1	4	.	.	11	0	3
Cc1c(C(=O)NCc2cccnc2)oc2ccc(S(=O)(=O)N3CCCCCC3)cc12	24	44	25	4	.	-1
O=C(/C=C/c1cccc(Cl)c1)Nn1c(-c2cccs2)nc2ccccc2c1=O	21	17	23	-18	3	17*
CC1=NN(c2nc(-c3ccc(C)cc3)cs2)C(=O)C1N=Nc1cccc(O)c1 (centres undefined)	-16	65	18	15	4	12*
S=c1[nH]nc(C2CCCCC2)n1/N=C/c1ccc(Cl)cc1	8	.	3	-9	4	-21
Cc1ccc(-c2cc3c(N=O)c4ccccc4c-3n[nH]2)cc1	87*	65	20	-6	49	-1
O=C(OCCCOC(=O)c1ccccc1O)c1ccccc1O	4	.	-4	-6	2	.
CCNC(=S)NNC(=O)c1cc(-c2ccc(OCC)cc2)nc2ccccc12	20	49	2	2	71	1
CCOC(=O)C(C)n1cnc2sc3c(c2c1=O)CCC3 (centres undefined)	4	14	-3	7	-5	1
C=C(C)Cn1c(SCC(=O)N/N=C/c2c(O)ccc3ccccc23)nc2ccccc2c1=O	103*	19	27	3	47	-2
CCOC(=O)C1=CNS(=O)(=O)NC1CCc1ccccc1 (centres undefined)	.	.	.	.	.	0
Cc1c(O)c(=O)ccn1C	3	3	-12	26	-2	-1
C/C(=N\NC(=O)c1cccc2ccccc12)c1ccccn1	.	.	64*	.	.	-1
CCN1CCN(CCCNC(=O)C2CCCN(c3nc4c(C)cc(C)cc4s3)C2)CC1 (centres undefined)	-8	.	12	30	-5	7
CCOC(=O)c1sc(=S)n(C)c1NC(=O)c1ccccc1	.	5	1	5	0	16*
CCC(O)C1CCN(C(=O)c2ccc(OC3CCN(Cc4ccccn4)CC3)cc2)CC1 (centres undefined)	0	.	-2	20	-1	0
O=C(Oc1cc2oc(=O)c3c(c2cc1Cl)CCCC3)c1ccco1	-6	57	3	34	-4	-1
SMILES	CSC inhib	CHOP inhibitor	T cruzi repl	PREPL inh	Beta apoptosis	GRIN3A LBD mod
O=C(O)CN1C(=O)/C(=C\c2cc(Br)ccc2OCc2ccc(F)cc2)SC1=S	41	.	0	24	-12	29*
Cn1cnc2nc[nH]c2c1=O	.	.	.	.	.	1
COCCNC(=S)Nc1cc(OC)c(OC)cc1C#N	.	-3	-1	.	.	-2
COc1ccc2sc(NC(=O)NC(=O)c3c(Cl)cccc3Cl)nc2c1	11	17	-7	10	-5	18*
CCN(CC)C(=O)Cn1cnc2sc(C(=O)Nc3cc(OC)c(OC)c(OC)c3)c(C)c2c1=O	-3	-1	-2	17	-3	-2
CCn1cc(C(=O)O)c(=O)c2cc(F)c(N/N=C/c3ccccc3[N+](=O)[O-])cc21	22	78*	34	2	97*	-6
CCC(=O)Nc1ccc(NC(=O)/C=C/c2ccc(Cl)cc2)cc1	-2	-16	22	6	4	20*
O=C(CCCOc1ccccc1)Nc1ccc(Cl)cn1	54	72*	-16	-19	-6	-2
Cc1ccc(C)c(NS(=O)(=O)c2cc(C(=O)N3CCc4ccccc4C3)ccc2Cl)c1	18	-3	56*	13	1	-2
COc1ccccc1N(C)S(=O)(=O)c1ccc(C)c(C(=O)Nc2nccs2)c1	-8	.	3	-23	-3	0
Cc1ccccc1Nc1c(-c2ccncc2)nc2ccc(Br)cn12	-4	2	59*	16	-6	-9
Cc1cc(NC(=O)c2cc(-c3ccccn3)nc3ccccc23)no1	0	-7	3	9	2	-1
O=C(Nc1nncs1)c1cc2c(s1)CCC2	-13	6	-3	-2	-2	2
CC(C)(C)c1nnc(NC(=O)Nc2ccc(Cl)cc2)s1	15	23	13	12	8	0
CC1(C)CC(=O)c2c(O)c(-c3ccccc3)c(=O)n(-c3ccccc3)c2C1	14	3	13	-3	0	12*
CCOC(=O)c1sc(NC(=O)CN2C(=O)NC3(CC(C)CC(C)(C)C3)C2=O)cc1C (centres undefined)	43	.	59*	-1	1	8
Cc1ccc(S(=O)(=O)N[C@H](C(=O)Oc2ccc3c(C(F)(F)F)cc(=O)oc3c2)c2ccccc2)cc1	-2	75*	5	0	-1	-7
CCn1c(SCC(=O)Nc2ccccc2)nc2ccccc2c1=O	-10	.	-7	-1	-3	0
Fc1ccccc1N1CCN(C2CCN(Cc3c[nH]c4ccccc34)CC2)CC1	44	.	37	22	8	-1
COc1ccc(Nc2nc3ccccc3nc2NS(=O)(=O)c2cccs2)cc1	22	41	-12	6	.	22*
O=C(CCc1ccccc1)N/N=C/c1cc(Br)ccc1O	-16	76*	-9	-11	9	-20
COc1cccc2c(N/N=C/c3ccccc3)cc(C)nc12	-11	.	1	8	.	2
COc1ccccc1CNCC(O)(c1ccc(F)cc1)c1ccc(F)cc1	4	.	31	-2	14	0
COc1cc(NC(=O)CN2C(=O)C(=O)N(CC(C)C)C2=O)cc(OC)c1	.	.	.	.	.	29*
